Experimental data reported in ChEMBL document CHEMBL1124897, “(1-Pyrenylmethyl)amino alcohols, a new class of antitumor DNA intercalators. Discovery and initial amine side chain structure-activity studies” (1990).
The source made the active and inactive calls. The calls are words filed in the database; no cut-off is given here.

Columns and labels:
[1] = test system: P388; assay: In vivo antitumor activity against murine lymphocytic leukemia P388 measured as lethal dose […]; type: functional, Mus musculus; set-up: unit: mg/kg
In short: (§1)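 Male CD2-F1 mice (20 ± 3 g) implanted ip with 1 × 10^6 viable P388 cells on day 0. Drug given ip as aqueous suspension or solution in 0.9% NaCl or 5% dextrose on days 1, 5 and 9, dosed per body weight in mg/kg. Several dose levels bracketing the LD20 were tested, six mice per dose. Deaths before the control median day of death were counted as drug toxicity.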

[2] = test system: P388; assay: In vivo antitumor activity against murine lymphocytic leukemia P388 measured as percent increase in life span; type: functional, Mus musculus; in short: as §1
[3] = test system: P388; assay: In vivo antitumor activity against murine lymphocytic leukemia P388 measured as optimal dose; type: functional, Mus musculus
In short: (§2)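 Male CD2-F1 mice (20 ± 3 g) implanted ip with 1 × 10^6 viable P388 cells on day 0. Compound given ip as aqueous suspension or solution in 0.9% NaCl or 5% dextrose on days 1, 5 and 9, dosed per mg/kg body weight. Several doses bracketing LD20 were tested, six mice per dose. %ILS was calculated from median day of death of treated versus control mice. Values are optimal from at least two experiments.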

[4] = test system: P388; assay: In vivo antitumor activity against murine lymphocytic leukemia P388, measured as percent increase in life span; type: functional, organism-based; settings: Mus musculus; in short: as §2
[5] = test system: P388; assay: In vivo antitumor activity against murine lymphocytic leukemia P388 measured as optimal dose which is the highest nontoxic dose; type: functional, Mus musculus

CC(O)C(C)(CO)NCc1ccc2ccc3cccc4ccc1c2c34.Cl (stereo not drawn)
LD20 [1]: 125 | ILS [2]: 77% | Optimal dose [3]: 125 mg/kg

Cl.OCC(CO)(CO)NCc1ccc2ccc3cccc4ccc1c2c34
LD20 [1]: 215 | ILS [2]: 90% | Optimal dose [3]: 198 mg/kg

Cl.Clc1ccc(CNCc2ccc3ccc4cccc5ccc2c3c45)cc1Cl
ILS [4]: inactive | LD20 [1]: 400 | Optimal dose [5]: 900 mg/kg

CCC(CO)NCc1ccc2ccc3cccc4ccc1c2c34.Cl (stereo not drawn)
LD20 [1]: 450 | ILS [2]: 25% | Optimal dose [3]: 366 mg/kg

CN(CCO)Cc1ccc2ccc3cccc4ccc1c2c34.Cl
ILS [4]: inactive | LD20 [1]: 366 | Optimal dose [5]: 365 mg/kg

CCN(CC)CCCC(C)NCc1ccc2ccc3cccc4ccc1c2c34.Cl (stereo not drawn)
ILS [4]: inactive | LD20 [1]: 100 | Optimal dose [5]: 150 mg/kg

CCOCC(CO)(CO)NCc1ccc2ccc3cccc4ccc1c2c34.Cl
LD20 [1]: 225 | ILS [2]: 30% | Optimal dose [3]: 168 mg/kg

CN(C)CCCNCc1ccc2ccc3cccc4ccc1c2c34.Cl
ILS [4]: inactive | LD20 [1]: 85 | Optimal dose [5]: 127 mg/kg

CCC(CO)(CO)NCc1ccc2ccc3cccc4ccc1c2c34.Cl
LD20 [1]: 340 | ILS [2]: 140% | Optimal dose [3]: 303 mg/kg

CC(=O)OCC(C)(COC(C)=O)NCc1ccc2ccc3cccc4ccc1c2c34
LD20 [1]: 300 | Optimal dose [5]: 300 mg/kg | ILS [2]: 65%

CC(CO)(CO)NCCCc1ccc2ccc3cccc4ccc1c2c34.Cl
ILS [4]: inactive | LD20 [1]: 67.5 | Optimal dose [5]: 100 mg/kg

CN(CCCN)CCCNCc1ccc2ccc3cccc4ccc1c2c34.Cl
LD20 [1]: 23 | ILS [2]: 20% | Optimal dose [3]: 23 mg/kg

OCC1OC(O)C(NCc2ccc3ccc4cccc5ccc2c3c45)C(O)C1O (stereo not drawn)
LD20 [1]: 400 | ILS [2]: 20% | Optimal dose [3]: 450 mg/kg

Cl.OCC(O)C(CO)NCc1ccc2ccc3cccc4ccc1c2c34 (stereo not drawn)
LD20 [1]: 140 | ILS [2]: 25% | Optimal dose [3]: 125 mg/kg

CC(O)CNCCNCc1ccc2ccc3cccc4ccc1c2c34.Cl (stereo not drawn)
ILS [4]: inactive | LD20 [1]: 150 | Optimal dose [5]: 150 mg/kg

CC(C)(O)CNCc1ccc2ccc3cccc4ccc1c2c34.Cl
ILS [4]: inactive | LD20 [1]: 220 | Optimal dose [3]: 330 mg/kg

CC(C)C(CO)(CO)NCc1ccc2ccc3cccc4ccc1c2c34.Cl
LD20 [1]: 300 | ILS [2]: 55% | Optimal dose [3]: 450 mg/kg

Cl.OCCNCCNCc1ccc2ccc3cccc4ccc1c2c34
ILS [4]: inactive | LD20 [1]: 200 | Optimal dose [5]: 134 mg/kg

CC(CO)(CO)NCc1ccc2ccc3cccc4ccc1c2c34.Cl
LD20 [1]: 300 | ILS [2]: 125% | Optimal dose [3]: 300 mg/kg

COCCNCc1ccc2ccc3cccc4ccc1c2c34.Cl
ILS [4]: inactive | LD20 [1]: 200 | Optimal dose [5]: 133 mg/kg

CC(C)CC(CO)NCc1ccc2ccc3cccc4ccc1c2c34.Cl (stereo not drawn)
ILS [4]: inactive | LD20 [1]: 675 | Optimal dose [5]: 1012 mg/kg

Cl.OC(CNCc1ccc2ccc3cccc4ccc1c2c34)c1ccccc1 (stereo not drawn)
ILS [4]: inactive | LD20 [1]: 450 | Optimal dose [5]: 450 mg/kg

Cl.NCc1ccc2ccc3cccc4ccc1c2c34
ILS [4]: inactive | LD20 [1]: 130 | Optimal dose [5]: 194 mg/kg

Cl.NCCCCCNCc1ccc2ccc3cccc4ccc1c2c34
ILS [4]: inactive | LD20 [1]: 20 | Optimal dose [5]: 116 mg/kg

CCC(C)C(CO)NCc1ccc2ccc3cccc4ccc1c2c34.Cl (stereo not drawn)
ILS [4]: inactive | LD20 [1]: 675 | Optimal dose [5]: 675 mg/kg

Cl.OCCCCCNCc1ccc2ccc3cccc4ccc1c2c34
ILS [4]: inactive | LD20 [1]: 196 | Optimal dose [5]: 131 mg/kg

Cl.c1cc2ccc3ccc(CNCCCNC4CCCCC4)c4ccc(c1)c2c34
ILS [4]: inactive | LD20 [1]: 134 | Optimal dose [5]: 200 mg/kg

Cl.OCCCCNCc1ccc2ccc3cccc4ccc1c2c34
ILS [4]: inactive | LD20 [1]: 208 | Optimal dose [5]: 139 mg/kg

CCCCCC(CO)(CO)NCc1ccc2ccc3cccc4ccc1c2c34.Cl
ILS [4]: inactive | LD20 [1]: 675 | Optimal dose [5]: 675 mg/kg

CCC(O)CNCc1ccc2ccc3cccc4ccc1c2c34.Cl (stereo not drawn)
ILS [4]: inactive | LD20 [1]: 225 | Optimal dose [5]: 225 mg/kg

CCC(COC(C)=O)(COC(C)=O)NCc1ccc2ccc3cccc4ccc1c2c34
LD20 [1]: 675 | Optimal dose [5]: 303 mg/kg | ILS [2]: 40%
